From ChEMBL document CHEMBL5252516, “Linker Modification Strategies To Control the Prostate-Specific Membrane Antigen (PSMA)-Targeting and Pharmacokinetic Properties of DOTA-Conjugated PSMA Inhibitors” (J Med Chem, 2016)
One block for each compound: values may come before it.

How the values were obtained:
[1] = Distribution coefficient, logD of the compound at pH 7.4 in n-octanol/0.1 M HEPES by shake flask method; format: physicochemical
Method in brief: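 Radiolabelled compound shaken to equilibrium in n-octanol / 0.1 M HEPES pH 7.4. Aliquots of both phases gamma-counted and logD calculated from the phase ratio. Mean ± SD.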

[2] = Drug uptake in iv dosed BALB/c athymic nude mouse tumor xenografted with human LNCaP cells treated with 68Ga-labeled compound measured after 1 hr by microPET imaging analysis; format: ADME, organism-based; settings: in vivo
Method in brief: (§1)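 Male BALB/c nu/nu mice, 6–8 weeks old, with subcutaneous LNCaP xenografts (6 × 10^6 cells in 50% Matrigel, right trunk) of about 1 cm. Tail-vein injection of 68Ga-labelled compound (~30 MBq, 0.5 nmol) under sevoflurane. Dynamic µPET: 60 min emission scan, then 100–120 min scan. SUVmean for tumor, muscle and kidney at 1 h; tumor/muscle ratio. One animal per compound.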

[3] = Ratio of drug uptake in tumor to muscle in iv dosed BALB/c athymic nude mouse xenografted with human LNCaP cells treated with 68Ga-labeled compound measured after 1 hr by microPET imaging analysis; format: ADME, organism-based; settings: in vivo; method in brief: as §1
[4] = Retention time of the compound by HPLC; format: physicochemical
[5] = Drug uptake in iv dosed BALB/c athymic nude mouse tumor xenografted with human LNCaP cells treated with 68Ga-labeled compound measured upto 120 mins by microPET imaging analysis; format: ADME, organism-based; settings: in vivo, 2 h; method in brief: as §1
[6] = molecular target: T1, Glutamate carboxypeptidase 2 (Homo sapiens, UniProt Q04609); test: Inhibition of PSMA in human LNCaP cells assessed as specific internalization per 10^6 cells using 177Lu-labeled compound after 45 mins by gamma counting analysis; format: cell-based
Method in brief: (§2)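 LNCaP cells (10^5/well) seeded on poly-L-lysine 24 h before. Incubated 45 min at 37 °C with 32 nM 177Lu-labelled compound (25 GBq/µmol) in Opti-MEM, with or without 500 µM 2-PMPA as blocker. Four ice-cold PBS washes, surface fraction stripped with 50 mM glycine pH 2.8, internalized fraction released by 0.3 M NaOH lysis. Both fractions gamma-counted, specific values given as %IA/10^6 cells. Triplicate.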
Target sequence in this assay (Q04609 whole entry, looked up): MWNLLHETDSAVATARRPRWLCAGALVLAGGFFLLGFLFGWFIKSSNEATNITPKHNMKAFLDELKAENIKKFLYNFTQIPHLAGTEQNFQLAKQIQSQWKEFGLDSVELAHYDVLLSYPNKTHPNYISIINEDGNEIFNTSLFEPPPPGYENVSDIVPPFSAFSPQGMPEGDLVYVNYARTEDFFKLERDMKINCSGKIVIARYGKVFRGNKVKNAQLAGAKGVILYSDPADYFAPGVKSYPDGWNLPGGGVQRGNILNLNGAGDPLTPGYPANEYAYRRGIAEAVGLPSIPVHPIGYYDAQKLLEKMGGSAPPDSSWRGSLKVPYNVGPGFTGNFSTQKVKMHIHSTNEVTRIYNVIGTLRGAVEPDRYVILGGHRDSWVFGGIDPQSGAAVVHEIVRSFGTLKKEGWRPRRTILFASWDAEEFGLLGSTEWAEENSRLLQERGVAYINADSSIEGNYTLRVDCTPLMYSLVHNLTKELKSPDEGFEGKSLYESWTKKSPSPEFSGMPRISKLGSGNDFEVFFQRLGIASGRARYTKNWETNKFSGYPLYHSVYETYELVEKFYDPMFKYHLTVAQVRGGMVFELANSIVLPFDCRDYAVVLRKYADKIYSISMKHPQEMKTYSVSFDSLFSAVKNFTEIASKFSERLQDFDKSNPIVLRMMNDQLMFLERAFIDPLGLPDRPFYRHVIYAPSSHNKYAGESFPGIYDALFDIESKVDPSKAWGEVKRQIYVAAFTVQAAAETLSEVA

[7] = molecular target: T1, Glutamate carboxypeptidase 2; test: Binding affinity to PSMA in human LNCaP cells after 45 mins in presence of 68Ga-labeled PSMA-10 by gamma counting assay; format: cell-based
Target sequence in this assay (Q04609 whole entry): as the sequence (Q04609 whole entry, looked up) above

[8] = Drug uptake in iv dosed BALB/c athymic nude mouse kidney xenografted with human LNCaP cells treated with 68Ga-labeled compound measured after 1 hr by microPET imaging analysis; format: ADME, organism-based; settings: in vivo; method in brief: as §1
[9] = molecular target: T1, Glutamate carboxypeptidase 2; test: Inhibition of PSMA in human LNCaP cells assessed as cell surface binding per 10^6 cells using 177Lu-labeled compound after 45 mins by gamma counting analysis; format: cell-based; method in brief: as §2
Target sequence in this assay (Q04609 whole entry, looked up): as above

[10] = Drug uptake in iv dosed BALB/c athymic nude mouse muscle xenografted with human LNCaP cells treated with 68Ga-labeled compound measured after 1 hr by microPET imaging analysis; format: ADME, organism-based; settings: in vivo; method in brief: as §1

Compound: O=C(O)CC[C@H](NC(=O)N[C@@H](CCCCNC(=O)c1ccc(CNC(=O)CN2CCN(CC(=O)O)CCN(CC(=O)O)CCN(CC(=O)O)CC2)cc1)C(=O)O)C(=O)O
logD [1]: -1.99
SUV [2]: 0.28
Ratio [3]: 2.2
Retention_time [4]: 1.56 min
Drug uptake [5]: Active
specific internalization (% of added activity per 10^6 cells) [6]: 5.11%
Ki [7]: 1.97 nM
SUV [8]: 2.68
specific cell surface binding (% of applied activity per 10^6 cells) [9]: 8.54%
SUV [10]: 0.13

Compound: O=C(O)CC[C@H](NC(=O)N[C@@H](CCCCNC(=O)[C@H](Cc1ccc2ccccc2c1)NC(=O)CCCCCNC(=O)CN1CCN(CC(=O)O)CCN(CC(=O)O)CCN(CC(=O)O)CC1)C(=O)O)C(=O)O
logD [1]: -1.88
SUV [2]: 0.14
Ratio [3]: 2
Retention_time [4]: 2.58 min
specific internalization (% of added activity per 10^6 cells) [6]: 2.99%
Ki [7]: 6.31 nM
SUV [8]: 2.26
specific cell surface binding (% of applied activity per 10^6 cells) [9]: 9.07%
SUV [10]: 0.07

Compound: O=C(O)CC[C@H](NC(=O)N[C@@H](CCCCNC(=O)[C@H](Cc1ccc2ccccc2c1)NC(=O)CN1CCN(CC(=O)O)CCN(CC(=O)O)CCN(CC(=O)O)CC1)C(=O)O)C(=O)O
logD [1]: -2.03
SUV [2]: 0.31
Ratio [3]: 1.6
Retention_time [4]: 2.71 min
specific internalization (% of added activity per 10^6 cells) [6]: 1.77%
Ki [7]: 28.6 nM
SUV [8]: 4.79
specific cell surface binding (% of applied activity per 10^6 cells) [9]: 1.68%
SUV [10]: 0.2

Compound: O=C(O)CC[C@H](NC(=O)N[C@@H](CCCCNC(=O)c1ccc(CNC(=O)c2ccc(CNC(=O)c3ccc(CNC(=O)c4ccc(CNC(=O)CN5CCN(CC(=O)O)CCN(CC(=O)O)CCN(CC(=O)O)CC5)cc4)cc3)cc2)cc1)C(=O)O)C(=O)O
logD [1]: -2.12
SUV [2]: 0.52
Ratio [3]: 2.1
Retention_time [4]: 2.44 min
Drug uptake [5]: Active
specific internalization (% of added activity per 10^6 cells) [6]: 6.86%
Ki [7]: 6.19 nM
SUV [8]: 2.21
specific cell surface binding (% of applied activity per 10^6 cells) [9]: 25.2%
SUV [10]: 0.25

Compound: O=C(O)CC[C@H](NC(=O)N[C@@H](CCCCNC(=O)[C@H]1CC[C@H](CNC(=O)CN2CCN(CC(=O)O)CCN(CC(=O)O)CCN(CC(=O)O)CC2)CC1)C(=O)O)C(=O)O
logD [1]: -0.91
SUV [2]: 0.23
Ratio [3]: 1.5
Retention_time [4]: 1.81 min
Drug uptake [5]: Not Active
specific internalization (% of added activity per 10^6 cells) [6]: 1.24%
Ki [7]: 9.33 nM
SUV [8]: 6.86
specific cell surface binding (% of applied activity per 10^6 cells) [9]: 4.14%
SUV [10]: 0.15

Compound: O=C(O)CCc1ccc(O)c(CN(CCN(CC(=O)O)Cc2cc(CCC(=O)NCCCCCC(=O)NCCCC[C@H](NC(=O)N[C@@H](CCC(=O)O)C(=O)O)C(=O)O)ccc2O)CC(=O)O)c1 [GOZETOTIDE]
logD [1]: -1.71
Ratio [3]: 4.9
Retention_time [4]: 1.69 min
specific internalization (% of added activity per 10^6 cells) [6]: 9.47%
Ki [7]: 12 nM
specific cell surface binding (% of applied activity per 10^6 cells) [9]: 10.6%

Compound: O=C(O)CC[C@H](NC(=O)N[C@@H](CCCCNC(=O)[C@H]1CC[C@H](CNC(=O)[C@H]2CC[C@H](CNC(=O)[C@H]3CC[C@H](CNC(=O)CN4CCN(CC(=O)O)CCN(CC(=O)O)CCN(CC(=O)O)CC4)CC3)CC2)CC1)C(=O)O)C(=O)O
logD [1]: -1.98
SUV [2]: 0.18
Ratio [3]: 0.9
Retention_time [4]: 2.28 min
Drug uptake [5]: Not Active
specific internalization (% of added activity per 10^6 cells) [6]: 0.03%
Ki [7]: 19.4 nM
SUV [8]: 2.91
specific cell surface binding (% of applied activity per 10^6 cells) [9]: 0.23%
SUV [10]: 0.21

More lines, now with the values ahead:

SUV [2]: Not Determined(Unstable)
Ratio [3]: Not Determined(Unstable)
Retention_time [4]: 2.7 min
SUV [8]: Not Determined(Unstable)
SUV [10]: Not Determined(Unstable)
Compound: O=C(O)CC[C@H](NC(=O)N[C@@H](CCCCNC(=O)c1ccc(CNC(=O)[C@H](Cc2ccc3ccccc3c2)NC(=O)[C@H]2CC[C@H](CNC(=O)CN3CCN(CC(=O)O)CCN(CC(=O)O)CCN(CC(=O)O)CC3)CC2)cc1)C(=O)O)C(=O)O

logD [1]: -2.02
SUV [2]: 0.69
Retention_time [4]: 2.56 min
Drug uptake [5]: Active
specific internalization (% of added activity per 10^6 cells) [6]: 7.18%
Ki [7]: 8.86 nM
SUV [8]: 3.98
specific cell surface binding (% of applied activity per 10^6 cells) [9]: 12.2%
SUV [10]: 0.27
Compound: O=C(O)CC[C@H](NC(=O)N[C@@H](CCCCNC(=O)[C@@H](Cc1ccc2ccccc2c1)NC(=O)[C@H]1CC[C@H](CNC(=O)CN2CCN(CC(=O)O)CCN(CC(=O)O)CCN(CC(=O)O)CC2)CC1)C(=O)O)C(=O)O

logD [1]: -1.94
SUV [2]: 0.56
Ratio [3]: 5.6
Retention_time [4]: 1.78 min
Drug uptake [5]: Active
specific internalization (% of added activity per 10^6 cells) [6]: 3.66%
Ki [7]: 7.51 nM
SUV [8]: 3.16
specific cell surface binding (% of applied activity per 10^6 cells) [9]: 14.3%
SUV [10]: 0.1
Compound: O=C(O)CC[C@H](NC(=O)N[C@@H](CCCCNC(=O)c1ccc(CNC(=O)c2ccc(CNC(=O)CN3CCN(CC(=O)O)CCN(CC(=O)O)CCN(CC(=O)O)CC3)cc2)cc1)C(=O)O)C(=O)O

logD [1]: -1.98
SUV [2]: 0.63
Ratio [3]: 2.7
Retention_time [4]: 2.59 min
Drug uptake [5]: Active
specific internalization (% of added activity per 10^6 cells) [6]: 2.22%
Ki [7]: 0.5 nM
SUV [8]: 6.57
specific cell surface binding (% of applied activity per 10^6 cells) [9]: 4.93%
SUV [10]: 0.23
Compound: O=C(O)CC[C@H](NC(=O)N[C@@H](CCCCNC(=O)[C@H](Cc1ccc(-c2ccccc2)cc1)NC(=O)CN1CCN(CC(=O)O)CCN(CC(=O)O)CCN(CC(=O)O)CC1)C(=O)O)C(=O)O

logD [1]: -1.95
SUV [2]: 0.29
Ratio [3]: 3.6
Retention_time [4]: 2.59 min
Drug uptake [5]: Not Active
specific internalization (% of added activity per 10^6 cells) [6]: 0.9%
Ki [7]: 12.8 nM
SUV [8]: 2.15
specific cell surface binding (% of applied activity per 10^6 cells) [9]: 6.58%
SUV [10]: 0.08
Compound: O=C(O)CC[C@H](NC(=O)N[C@@H](CCCCNC(=O)[C@H](Cc1cccc2ccccc12)NC(=O)[C@H]1CC[C@H](CNC(=O)CN2CCN(CC(=O)O)CCN(CC(=O)O)CCN(CC(=O)O)CC2)CC1)C(=O)O)C(=O)O

logD [1]: -1.44
SUV [2]: 0.39
Ratio [3]: 3.5
Retention_time [4]: 2.48 min
Drug uptake [5]: Not Active
specific internalization (% of added activity per 10^6 cells) [6]: 0.13%
Ki [7]: 17.7 nM
SUV [8]: 3.62
specific cell surface binding (% of applied activity per 10^6 cells) [9]: 1.09%
SUV [10]: 0.11
Compound: O=C(O)CC[C@H](NC(=O)N[C@@H](CCCCNC(=O)[C@H]1CC[C@H](CNC(=O)[C@H](Cc2ccc3ccccc3c2)NC(=O)CN2CCN(CC(=O)O)CCN(CC(=O)O)CCN(CC(=O)O)CC2)CC1)C(=O)O)C(=O)O
